Results taken from ChEMBL document CHEMBL1143822, “Three-dimensional quantitative structure-activity relationship analysis of human CYP51 inhibitors” (Drug Metab Dispos, 2007).

T1: Lanosterol 14-alpha demethylase (Homo sapiens, UniProt Q16850)
T1 sequence (Q16850 whole entry): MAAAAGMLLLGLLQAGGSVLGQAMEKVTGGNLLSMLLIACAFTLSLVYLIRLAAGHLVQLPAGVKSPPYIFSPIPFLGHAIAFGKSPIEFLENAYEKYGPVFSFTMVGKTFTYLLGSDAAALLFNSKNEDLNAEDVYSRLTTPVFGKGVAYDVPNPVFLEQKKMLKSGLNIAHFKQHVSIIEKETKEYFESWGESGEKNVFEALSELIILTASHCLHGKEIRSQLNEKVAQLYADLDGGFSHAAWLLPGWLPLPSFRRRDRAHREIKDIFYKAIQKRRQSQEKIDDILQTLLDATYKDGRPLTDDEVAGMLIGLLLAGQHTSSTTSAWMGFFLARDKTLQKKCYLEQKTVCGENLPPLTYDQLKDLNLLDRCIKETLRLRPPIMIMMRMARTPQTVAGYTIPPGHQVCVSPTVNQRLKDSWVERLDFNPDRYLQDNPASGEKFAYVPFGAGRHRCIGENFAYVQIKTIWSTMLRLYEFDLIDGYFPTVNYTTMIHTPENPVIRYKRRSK

B1: Lanosterol 14-alpha demethylase (Homo sapiens) (protein)
chain: T1 sequence (Q16850 whole entry)

What was measured:
[1] = biological target: T1, Lanosterol 14-alpha demethylase; test: Inhibition of human CYP51 expressed in Topp 3 cells by lanosterol demethylase assay; assay type: cell-based
Procedure, shortened: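 0.5 ml phosphate buffer pH 7.4 with KCN, NADPH regenerating system, 60 min at 37 °C. Triene product extracted and quantified by chromatography (ergosterol internal standard). IC50 read from plot of % activity remaining vs concentration.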

[2] = biological target: T1, Lanosterol 14-alpha demethylase; test: Binding affinity to human CYP51
[3] = substrate: CC(C)=CCC[C@@H](C)[C@H]1CC[C@@]2(C)C3=C(CC[C@]12C)[C@@]1(C)CC[C@H](O)C(C)(C)[C@@H]1CC3; test: Binding affinity to human reconstituted CYP51

Molecule | IC50 [1] | further results
CCCNC(=O)NS(=O)(=O)c1ccc(Cl)cc1 [CHLORPROPAMIDE] | > 200 µM | –
O=C(N[C@@H](Cc1c[nH]cn1)C(=O)N1CCC(O)CC1)c1cc2cc(Cl)ccc2[nH]1 | 1.3 µM | –
CC(=O)N1CCN(c2ccc(OC[C@H]3CO[C@](Cn4ccnc4)(c4ccc(Cl)cc4Cl)O3)cc2)CC1 [KETOCONAZOLE] | 0.19 µM | Kd [2]: 8 µM
O=C1C(CC[S+]([O-])c2ccccc2)C(=O)N(c2ccccc2)N1c1ccccc1 (stereo not given) [SULFINPYRAZONE] | > 200 µM | –
Clc1ccccc1C(c1ccccc1)(c1ccccc1)n1ccnc1 [CLOTRIMAZOLE] | 0.13 µM | –
O=C(N[C@H](Cc1ccccc1)C(=O)N1CCC(O)CC1)c1cc2cc(Cl)ccc2[nH]1 | 100 µM | –
CCC(C)n1ncn(-c2ccc(N3CCN(c4ccc(OCC5COC(Cn6cncn6)(c6ccc(Cl)cc6Cl)O5)cc4)CC3)cc2)c1=O (stereo not given) [ITRACONAZOLE] | 3.6 µM | –
CO[C@H]1/C=C/O[C@@]2(C)Oc3c(C)c(O)c4c(O)c(c(/C=N/N5CCN(C)CC5)c(O)c4c3C2=O)NC(=O)/C(C)=C\C=C\[C@H](C)[C@H](O)[C@@H](C)[C@@H](O)[C@@H](C)[C@H](OC(C)=O)[C@@H]1C [RIFAMPIN] | 30 µM | –
CC(C)N1CCN(c2ccc(OC[C@H]3CO[C@](Cn4cncn4)(c4ccc(Cl)cc4Cl)O3)cc2)CC1 [TERCONAZOLE] | 3 µM | –
Cn1cc[nH]c1=S [METHIMAZOLE] | > 200 µM | –
COC1=CC(=O)C[C@@H](C)[C@]12Oc1c(Cl)c(OC)cc(OC)c1C2=O [GRISEOFULVIN] | 50 µM | –
O=C(N[C@@H](Cc1ccc(F)cc1)C(=O)N1CCC(O)CC1)c1cc2cc(Cl)ccc2[nH]1 | 4 µM | –
c1ccc(-c2ccc(C(c3ccccc3)n3ccnc3)cc2)cc1 (stereo not given) [BIFONAZOLE] | 0.342 µM | –
O=C(N[C@@H](Cc1ccccc1)C(=O)N1CCC(O)CC1)c1cc2cc(F)ccc2[nH]1 | 75 µM | –
OC(c1ccccc1)(c1cncnc1)c1ccc(Cl)cc1Cl (stereo not given) [TRIARIMOL] | > 10 µM | –
Clc1ccc(C2(Cn3cncn3)OCCO2)c(Cl)c1 [AZACONAZOLE] | > 10 µM | –
O=C(NC1(C(=O)N2CCC(O)CC2)CCCC1)c1cc2cc(Cl)ccc2[nH]1 | 100 µM | –
C[C@]12CC[C@H]3[C@@H](CCC4=CC(=O)CC[C@@]43C)[C@@H]1CC[C@@H]2O [TESTOSTERONE] | 50 µM | –
c1ccc2[nH]cnc2c1 [BENZIMIDAZOLE] | > 200 µM | –
COc1ccc(C[C@H](NC(=O)c2cc3cc(Cl)ccc3[nH]2)C(=O)N2CCC(O)CC2)cc1 | 4.5 µM | –
O=C(N[C@@H](Cc1ccccc1Cl)C(=O)N1CCC(O)CC1)c1cc2cc(Cl)ccc2[nH]1 [ANALOGUE A] | 0.3 µM | –
Nc1ccc(S(=O)(=O)Nc2ccnn2-c2ccccc2)cc1 [SULFAPHENAZOLE] | > 200 µM | –

Molecule | IC50 [1] | further results
Clc1ccc(COC(Cn2ccnc2)c2ccc(Cl)cc2Cl)cc1 (stereo not given) [ECONAZOLE] | 0.05 µM | –
CC(C)CCC[C@@H](C)[C@H]1CC[C@H]2[C@@H]3CC=C4C[C@@H](O)CC[C@]4(C)[C@H]3CC[C@]12C [CHOLESTEROL] | > 200 µM | –
O=C(N[C@@H](Cc1ccc(Cl)cc1)C(=O)N1CCC(O)CC1)c1cc2cc(Cl)ccc2[nH]1 | 9.7 µM | –
CCCCC/C=C\C/C=C\C/C=C\C/C=C\CCCC(=O)NCCO [ANANDAMIDE] | > 200 µM | –
CCCCNC(=O)NS(=O)(=O)c1ccc(C)cc1 [TOLBUTAMIDE] | > 200 µM | –
O=C(N[C@@H](Cc1ccccc1)C(=O)N1CCC(O)CC1)c1cc2c([nH]1)CCCC2 | > 200 µM | –
O=C(N[C@@H](Cc1ccccc1)C(=O)N1CCC(O)CC1)c1cc2cc(Cl)ccc2[nH]1 | 3.1 µM | –
CC(=O)[C@H]1CC[C@H]2[C@@H]3CC=C4C[C@@H](O)CC[C@]4(C)[C@H]3CC[C@]12C [PREGNENOLONE] | > 200 µM | –
O=C(NC(Cc1ccccc1)C(=O)N1CCC(O)CC1)c1ccc[nH]1 (stereo not given) | > 200 µM | –
Cc1ncc([N+](=O)[O-])n1CCO [METRONIDAZOLE] | > 200 µM | –
O=C(N[C@@H](Cc1ccc(O)cc1)C(=O)N1CCC(O)CC1)c1cc2cc(Cl)ccc2[nH]1 | 2.5 µM | –
O=C(N[C@@H](Cc1cccnc1)C(=O)N1CCC(O)CC1)c1cc2cc(Cl)ccc2[nH]1 | 26 µM | –
CCCCC/C=C\C/C=C\C/C=C\C/C=C\CCCC(=O)O [ARACHIDONIC ACID] | > 200 µM | –
CC[C@H](C)C(=O)O[C@H]1C[C@@H](C)C=C2C=C[C@H](C)[C@H](CC[C@@H]3C[C@@H](O)CC(=O)O3)[C@H]21 [LOVASTATIN] | > 200 µM | –
O=C(NC(Cc1ccccc1)C(=O)O)c1cc2cc(Cl)ccc2[nH]1 (stereo not given) | > 200 µM | –
CC[C@H]1OC(=O)[C@H](C)[C@@H](O[C@H]2C[C@@](C)(OC)[C@@H](O)[C@H](C)O2)[C@H](C)[C@@H](O[C@@H]2O[C@H](C)C[C@H](N(C)C)[C@H]2O)[C@](C)(O)C[C@@H](C)C(=O)[C@H](C)[C@@H](O)[C@]1(C)O [ERYTHROMYCIN] | > 200 µM | –
O=C(N[C@@H](Cc1ccccc1F)C(=O)N1CCC(O)CC1)c1cc2cc(Cl)ccc2[nH]1 | 0.8 µM | –
Cc1cccc(N(C)C(=S)Oc2ccc3ccccc3c2)c1 [TOLNAFTATE] | 50 µM | –
Clc1ccc(COC(Cn2ccnc2)c2ccc(Cl)cc2Cl)c(Cl)c1 (stereo not given) [MICONAZOLE] | 0.2 µM | –
CC(=O)[C@H]1CC[C@H]2[C@@H]3CCC4=CC(=O)CC[C@]4(C)[C@H]3CC[C@]12C [PROGESTERONE] | > 200 µM | –
O=C(N[C@@H](Cc1ccccc1)C(=O)N1CCC(O)CC1)c1cc2ccccc2[nH]1 | 0.91 µM | –
B1 | – | Km [3]: 30 µM
